Test results published in ChEMBL document CHEMBL4689842, “EUbOPEN Chemogenomics Library wave 1” (2021).

Test system: Fibroblast
Experiment: Multiplex assay against human fibroblast
Format: toxicity, cell-based
In short: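 At seeding, live cells were stained with Hoechst33342, BioTracker Green Microtubule Cytoskeleton Dye, MitoTracker Red and Annexin V Alexa Fluor 680. After compound addition they were imaged on a CQ1 microscope at 37°C and 5% CO2, and CellPathfinder machine-learning gating sorted them into Hoechst high-intensity objects or normal cells, with normal cells further split into healthy, pyknosed or fragmented nuclei and pyknosed cells into mitotic or apoptotic. Tubulin, mitochondrial-mass and membrane-permeability phenotypes are given as per cents of cells with healthy nuclei.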

[1] = 12 h, 1 µM, compound concentration 1 uM, replicate 1
[2] = 12 h, 1 µM, compound concentration 1 uM, replicate 2
[3] = 12 h, 10 µM, compound concentration 10 uM, replicate 1
[4] = 12 h, 10 µM, compound concentration 10 uM, replicate 2
[5] = 24 h, 1 µM, compound concentration 1 uM, replicate 1
[6] = 24 h, 1 µM, compound concentration 1 uM, replicate 2
[7] = 24 h, 10 µM, compound concentration 10 uM, replicate 1
[8] = 24 h, 10 µM, compound concentration 10 uM, replicate 2
[9] = 48 h, 1 µM, compound concentration 1 uM, replicate 1
[10] = 48 h, 1 µM, compound concentration 1 uM, replicate 2
[11] = 48 h, 10 µM, compound concentration 10 uM, replicate 1
[12] = 48 h, 10 µM, compound concentration 10 uM, replicate 2

C[C@]12CC[C@@H]3c4ccc(O)cc4CC[C@H]3[C@@H]1CC[C@@H]2O [ESTRADIOL]
Population Apoptotic (%) [1]: 73%
Population Fragmented Nuclei (%) [1]: 30%
Population Healthy Nuclei (%) [1]: 50%
Population Hoechst High Intensity Objects (%) [1]: 21%
Population Membrane Permeable-Phenotype (%) [1]: 20%
Population Mitochondria Different-Phenotype (%) [1]: 9%
Population Mitotic Cells (%) [1]: 26%
Population Normal (%) [1]: 78%
Population Pyknosed Nuclei (%) [1]: 18%
Population Tubulin-Different-Phenotype (%) [1]: 46%
Population Apoptotic (%) [2]: 50%
Population Fragmented Nuclei (%) [2]: 8%
Population Healthy Nuclei (%) [2]: 86%
Population Hoechst High Intensity Objects (%) [2]: 5%
Population Membrane Permeable-Phenotype (%) [2]: 4%
Population Mitochondria Different-Phenotype (%) [2]: 8%
Population Mitotic Cells (%) [2]: 50%
Population Normal (%) [2]: 94%
Population Pyknosed Nuclei (%) [2]: 5%
Population Tubulin-Different-Phenotype (%) [2]: 14%
Population Apoptotic (%) [3]: 75%
Population Fragmented Nuclei (%) [3]: 24%
Population Healthy Nuclei (%) [3]: 57%
Population Hoechst High Intensity Objects (%) [3]: 14%
Population Membrane Permeable-Phenotype (%) [3]: 20%
Population Mitochondria Different-Phenotype (%) [3]: 7%
Population Mitotic Cells (%) [3]: 25%
Population Normal (%) [3]: 85%
Population Pyknosed Nuclei (%) [3]: 18%
Population Tubulin-Different-Phenotype (%) [3]: 33%
Population Apoptotic (%) [4]: 25%
Population Fragmented Nuclei (%) [4]: 9%
Population Healthy Nuclei (%) [4]: 77%
Population Hoechst High Intensity Objects (%) [4]: 8%
Population Membrane Permeable-Phenotype (%) [4]: 4%
Population Mitochondria Different-Phenotype (%) [4]: 12%
Population Mitotic Cells (%) [4]: 75%
Population Normal (%) [4]: 91%
Population Pyknosed Nuclei (%) [4]: 12%
Population Tubulin-Different-Phenotype (%) [4]: 25%
Population Apoptotic (%) [5]: 45%
Population Fragmented Nuclei (%) [5]: 33%
Population Healthy Nuclei (%) [5]: 50%
Population Hoechst High Intensity Objects (%) [5]: 18%
Population Membrane Permeable-Phenotype (%) [5]: 29%
Population Mitochondria Different-Phenotype (%) [5]: 3%
Population Mitotic Cells (%) [5]: 55%
Population Normal (%) [5]: 82%
Population Pyknosed Nuclei (%) [5]: 16%
Population Tubulin-Different-Phenotype (%) [5]: 43%
Population Apoptotic (%) [6]: 50%
Population Fragmented Nuclei (%) [6]: 4%
Population Healthy Nuclei (%) [6]: 89%
Population Hoechst High Intensity Objects (%) [6]: 3%
Population Membrane Permeable-Phenotype (%) [6]: 4%
Population Mitochondria Different-Phenotype (%) [6]: 9%
Population Mitotic Cells (%) [6]: 50%
Population Normal (%) [6]: 96%
Population Pyknosed Nuclei (%) [6]: 6%
Population Tubulin-Different-Phenotype (%) [6]: 14%
Population Apoptotic (%) [7]: 73%
Population Fragmented Nuclei (%) [7]: 22%
Population Healthy Nuclei (%) [7]: 60%
Population Hoechst High Intensity Objects (%) [7]: 11%
Population Membrane Permeable-Phenotype (%) [7]: 29%
Population Mitochondria Different-Phenotype (%) [7]: 9%
Population Mitotic Cells (%) [7]: 26%
Population Normal (%) [7]: 88%
Population Pyknosed Nuclei (%) [7]: 17%
Population Tubulin-Different-Phenotype (%) [7]: 35%
Population Apoptotic (%) [8]: 30%
Population Fragmented Nuclei (%) [8]: 18%
Population Healthy Nuclei (%) [8]: 68%
Population Hoechst High Intensity Objects (%) [8]: 3%
Population Membrane Permeable-Phenotype (%) [8]: 5%
Population Mitochondria Different-Phenotype (%) [8]: 11%
Population Mitotic Cells (%) [8]: 70%
Population Normal (%) [8]: 96%
Population Pyknosed Nuclei (%) [8]: 13%
Population Tubulin-Different-Phenotype (%) [8]: 43%
Population Apoptotic (%) [9]: 83%
Population Fragmented Nuclei (%) [9]: 42%
Population Healthy Nuclei (%) [9]: 51%
Population Hoechst High Intensity Objects (%) [9]: 24%
Population Membrane Permeable-Phenotype (%) [9]: 26%
Population Mitochondria Different-Phenotype (%) [9]: 0%
Population Mitotic Cells (%) [9]: 16%
Population Normal (%) [9]: 75%
Population Pyknosed Nuclei (%) [9]: 5%
Population Tubulin-Different-Phenotype (%) [9]: 42%
Population Apoptotic (%) [10]: 0%
Population Fragmented Nuclei (%) [10]: 24%
Population Healthy Nuclei (%) [10]: 74%
Population Hoechst High Intensity Objects (%) [10]: 14%
Population Membrane Permeable-Phenotype (%) [10]: 8%
Population Mitotic Cells (%) [10]: 100%
Population Normal (%) [10]: 85%
Population Pyknosed Nuclei (%) [10]: 1%
Population Tubulin-Different-Phenotype (%) [10]: 26%
Population Apoptotic (%) [11]: 66%
Population Fragmented Nuclei (%) [11]: 36%
Population Healthy Nuclei (%) [11]: 58%
Population Hoechst High Intensity Objects (%) [11]: 13%
Population Membrane Permeable-Phenotype (%) [11]: 11%
Population Mitochondria Different-Phenotype (%) [11]: 3%
Population Mitotic Cells (%) [11]: 33%
Population Normal (%) [11]: 86%
Population Pyknosed Nuclei (%) [11]: 5%
Population Tubulin-Different-Phenotype (%) [11]: 17%
Population Apoptotic (%) [12]: 0%
Population Fragmented Nuclei (%) [12]: 32%
Population Healthy Nuclei (%) [12]: 65%
Population Hoechst High Intensity Objects (%) [12]: 2%
Population Membrane Permeable-Phenotype (%) [12]: 16%
Population Mitochondria Different-Phenotype (%) [12]: 1%
Population Mitotic Cells (%) [12]: 100%
Population Normal (%) [12]: 97%
Population Pyknosed Nuclei (%) [12]: 2%
Population Tubulin-Different-Phenotype (%) [12]: 41%
